High-throughput results (PubChem)
MPTP block: inhibitors of mitochondrial permeability transition pore. isolated mouse mitochondria, Ca2+ swelling absorbance, 30 min. inhibition, % at 10 µM. 360,000 compounds, 1.4% hits;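 active = inhibition of 50% or more, scaled per plate between neutral and stimulator controls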;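 also: 0% = DMSO wells given calcium and 100% = 1 mM EGTA wells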
ATG4B inhibitor: inhibitors of human ATG4B cysteine protease. Q9Y4P1. ATG4B cleavage of LC3-PLA2, NBD-HPC fluorescence, 1 h. inhibition, % at 8.33 µM. 340,000 compounds, 0.51% hits. AID 504462; in the data active = inhibition above about 40%
Target sequence (Q9Y4P1 whole entry, looked up): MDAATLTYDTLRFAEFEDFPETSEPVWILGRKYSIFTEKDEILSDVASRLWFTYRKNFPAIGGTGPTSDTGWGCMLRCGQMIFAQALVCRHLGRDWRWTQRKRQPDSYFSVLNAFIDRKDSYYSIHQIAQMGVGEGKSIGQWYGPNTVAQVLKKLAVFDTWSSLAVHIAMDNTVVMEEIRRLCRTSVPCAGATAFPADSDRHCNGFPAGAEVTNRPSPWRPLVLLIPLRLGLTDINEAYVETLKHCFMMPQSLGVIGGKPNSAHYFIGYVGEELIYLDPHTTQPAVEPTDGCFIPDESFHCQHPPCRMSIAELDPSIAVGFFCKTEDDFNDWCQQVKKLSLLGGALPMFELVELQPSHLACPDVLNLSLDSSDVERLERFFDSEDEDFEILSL
MT1-MMP act inh: blocks activation of human MT1-MMP; 360,000 compounds, 0.061% hits; GFP/RFP ratio change, % at 20 µM; P50281; HT1080 RFP-PRO-GFP cells, GFP/RFP ratio fluorescence, overnight; percent of plate control window, DMSO zero; AID 651647;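 active = GFP/RFP ratio change of at least 30% with cell ATP level not reduced by more than half and red fluorescence within 50% of control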
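Assay system – RFP-PRO-GFP reporter HT1080 cells · Compound dosing – single dose of 20 µM compound, 1% DMSO final · Incubation – overnight compound exposure at 37 °C · Measure – GFP/RFP fluorescence ratio · Benchmarks – DMSO wells and RFP-L50D-GFP cells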
SKN-1 inh: inhibitors of C. elegans SKN-1. C. elegans VP596 Pgst-4::GFP/RFP ratio, acrylamide-induced, 24 h. inhibition, % at 21.8 µM. 360,000 compounds, 0.49% hits;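 active = interference check ratio from 0.5 to 1.5 plus GFP to RFP signal ratio inhibition reaching or exceeding a fixed threshold, cut at about 30% in these data, passing the limit was not always enough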
ATG4B conf: ATG4B (human) inhibition, single-dose confirmed; shares compounds with ATG4B inhibitor; ATG4B protease fluorescent substrate cleavage assay; inhibition, % at 8.33 µM; 320 compounds, 92% hits; AID 504757; in the data active = inhibition above about 39%
PLA2 ctr: counter-screen for ATG4B inhibitors: human phospholipase A2 | purified PLA2, NBD-C6-HPC fluorescence, 45 min | inhibition, % at 8.33 µM | shares compounds with ATG4B inhibitor | 1,600 compounds, 66% hits; in the data active = inhibition above about 50%
Target sequence (P04054 whole entry, looked up): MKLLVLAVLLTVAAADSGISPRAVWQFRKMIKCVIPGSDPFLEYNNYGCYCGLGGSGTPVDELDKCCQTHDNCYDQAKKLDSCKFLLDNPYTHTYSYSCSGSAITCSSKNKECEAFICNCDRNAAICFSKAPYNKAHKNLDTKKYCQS
An asterisk follows results filed as active; nt = no result shown. Rows were chosen to be rich in hits. Some 2.3% of all compounds tested hit in one or more screens of this group.

SMILES	MPTP block	ATG4B inhibitor	MT1-MMP act inh	SKN-1 inh	PLA2 ctr	others
Cc1ccc(-n2c(SCc3cn4ccsc4n3)nc3ccccc3c2=O)cc1	0	74*	-12	22	79*
Fc1cccc(Cl)c1CNc1ccc(N2CCCC2)cc1	6	59*	5	5	58*
CCn1c(SCC(=O)NC2CCCCC2)nnc1-c1cccnc1	-2	8	1	-6	nt
Cc1cc(NCc2ccc(F)cc2)nc2cc(Cl)ccc12	3	51*	1	11	74*
C[C@H](CO)N1C[C@H](C)[C@@H](CN(C)Cc2ccccn2)Oc2ncc(-c3ccccc3)cc2C1=O	0	nt	-1	1	nt
COc1ccc(OCC(O)CNS(=O)(=O)c2ccc(NC(C)=O)cc2)cc1 (stereo not drawn)	-1	7	0	6	nt
Cc1ccc(NC(=O)CSCC(=O)N2CCCc3ccccc32)cc1	0	2	3	5	nt
O=C1/C(=C/C=C/c2ccco2)SC(=S)N1NS(=O)(=O)c1ccccc1	0	78*	-7	18	18	ATG4B conf=41*
Oc1ccccc1-c1cc(-c2ccc(F)cc2)n[nH]1	33	-11	2	23	nt
O=C(Nc1nc2c(cc3c4c(cccc42)CC3)s1)c1ccccc1Cl	2	43*	-6	4	45	ATG4B conf=60*
C/C(CC(=O)Nc1c(C)cc(C)cc1C)=N\NC(=O)c1cnccn1	1	-9	-2	6	nt
CCn1cc(C(=O)OCC(=O)c2cc(C)n(-c3ccc(OC(F)F)cc3)c2C)c(=O)c2ccc(C)nc21	2	72*	2	2	74*
O=C(CSc1ccc(Cl)cc1)Nc1ccccc1Oc1ccccc1	1	40*	-6	-3	15
CN(c1ccc(C(=O)NCCc2ccccc2)cc1)S(C)(=O)=O	-2	4	5	20	nt
O=C(O)COc1ccccc1C=NNc1ccc([N+](=O)[O-])cc1S(=O)(=O)Nc1ccc(Cl)cc1	-1	44*	1	12	43	ATG4B conf=64*
O=C(c1cccnc1)n1nc(NCc2ccccc2)nc1NCc1ccccc1	2	42*	3	10	31
CCCOC(=O)Nc1cc(OC)ccc1[N+](=O)[O-]	-1	-8	-7	6	nt
O=C(NCc1cccc(Cl)c1)c1ccc(CS(=O)Cc2ccccc2Cl)o1 (stereo not drawn)	2	69*	4	8	69*
COC(=O)c1cccc(-n2cnnn2)c1	-1	7	1	6	nt
CC1CCCN(C(=O)Cc2cn(Cc3cccc(Cl)c3)c3ccccc23)C1 (stereo not drawn)	7	48*	-7	10	56*
CN(C)C(CNC(=O)c1ccc(NC(=O)CC#N)cc1)c1ccccc1 (stereo not drawn)	-1	47*	-2	-10	56*
Cc1ccc(Cn2ccsc2=NC(=O)COC(=O)c2ccc(O)cc2O)cc1	-1	-9	-2	15	nt
Cc1sc2nc(C(C)C)nc(SCC(=O)N3CCN(C(=O)c4ccco4)CC3)c2c1C	0	47*	0	4	57*
CCCCCCOc1ccc(N2C(=O)CC(S/C(N)=N/N=C(\C)c3cccs3)C2=O)cc1 (stereo not drawn)	8	49*	15	0	5	ATG4B conf=61*
Nc1nc(SCc2ccccc2[N+](=O)[O-])c2ncn(Cc3ccccc3)c2n1	0	50*	0	5	58*
SMILES	MPTP block	ATG4B inhibitor	MT1-MMP act inh	SKN-1 inh	PLA2 ctr	others
Cc1c(CC(=O)N2CCC(C(N)=O)CC2)c(=O)oc2cc3c(cc12)CCC1(CCCCC1)O3	-2	-1	4	10	nt
NC(=O)c1ccc(Oc2ccc(Cl)c3ccccc23)c([N+](=O)[O-])c1	0	62*	-2	14	54*
COc1cccc(OC)c1C(=O)Nc1ccc(C(=O)c2ccncc2)cc1	-3	-3	-1	11	nt
COC(=O)[C@]12CCCCC=C1N(Cc1ccccc1)C(=O)[C@H](CC(=O)NCc1cccc(C(F)(F)F)c1)C2	0	nt	3	4	nt
COc1ccc(Cl)cc1NC(=O)Nc1cccc([N+](=O)[O-])c1C	45	78*	-1	-4	86*
CC(C)c1ccccc1NC(=O)Cn1c(/C=C/c2ccccc2)nc2ccccc21	nt	-1	nt	nt	nt
Fc1ccccc1C1CC(c2ccco2)=Nc2ccccc2S1 (stereo not drawn)	1	53*	-6	8	73*
O=C(COC(=O)c1cc(Cl)ccc1[N+](=O)[O-])NCc1ccc(Cl)cc1Cl	0	52*	3	-3	46	ATG4B conf=65*
CC1CN(C)C(C)CC1OC(=O)C(c1ccccc1)c1ccccc1 (stereo not drawn)	1	0	-2	0	nt
Cc1nnc(N2CCCC(C(=O)NCc3cccc(F)c3)C2)c2nn(-c3ccccc3)c(C)c12 (stereo not drawn)	1	50*	-18	-17	37
CCCCCCCCCCCCCCCC[N+](C)(C)CCl	17	56*	-8	38*	39	ATG4B conf=57*
CC[n+]1c(/C=C/c2ccc(OC(C)=O)c(OC)c2)ccc2ccccc21	20	4	0	0	nt
O=C(c1ccco1)N1CCN(c2nnc(-c3ccccc3)c3ccccc23)CC1	4	0	-2	1	nt
Cc1cc(C(=O)CCC(=O)N(C)CC(=O)Nc2ccccc2Br)c(C)s1	0	0	2	3	nt
COC(=S)Nc1cccc(C(F)(F)F)c1	3	1	0	-7	nt
CCN(CC)S(=O)(=O)c1ccc(O)c(C(=O)OCC(=O)Nc2cc(C)c(C)cc2[N+](=O)[O-])c1	-4	5	0	13	nt
CCn1cc(C(=O)OCC(=O)c2cc(C)n(-c3ccccc3F)c2C)c(=O)c2ccc(C)nc21	20	71*	7	5	75*
CC(C)(C)C1CCC(C(=O)OCC(=O)c2ccc[nH]2)CC1 (stereo not drawn)	-2	16	4	1	nt
Fc1ccc(-c2nnn(Cc3ccccc3Cl)n2)cc1	-2	24	2	17	nt
COc1ccc(CCNC(=O)C2CCCN(S(C)(=O)=O)C2)cc1 (stereo not drawn)	-1	6	-4	1	nt
CCN(CC)S(=O)(=O)c1ccc(O)c(C(=O)OCC(=O)NC2CCCC2)c1	-1	-9	-1	-2	nt
Cc1nc(NC(=O)CSc2cc(C)c3ccccc3n2)c(Cl)cc1Cl	0	41*	0	-1	14
CCCCN(C(=O)c1ccc(N2CCCC2=O)cc1)c1c(N)n(CCC)c(=O)[nH]c1=O	-3	-5	-2	6	nt
O=C(c1cnn(C(=O)COc2ccc(Cl)cc2)c1)c1ccccc1O	5	56*	-4	-8	60*
CC1=CCC[C@@H]2[C@@](C)(CC/C(C)=C/C(=O)O)[C@H](C)CC[C@@]12C	2	79*	3	2	81*
